Calls of active or inactive are those of the source. The rule behind the calls is not given here.
What was measured:
[1] = biological target: T1, Kinesin-like protein KIF23 (Homo sapiens) (UniProt Q02241); test: Inhibition of MKLP-1 ATPase activity at 20 uM
T1 sequence (whole entry): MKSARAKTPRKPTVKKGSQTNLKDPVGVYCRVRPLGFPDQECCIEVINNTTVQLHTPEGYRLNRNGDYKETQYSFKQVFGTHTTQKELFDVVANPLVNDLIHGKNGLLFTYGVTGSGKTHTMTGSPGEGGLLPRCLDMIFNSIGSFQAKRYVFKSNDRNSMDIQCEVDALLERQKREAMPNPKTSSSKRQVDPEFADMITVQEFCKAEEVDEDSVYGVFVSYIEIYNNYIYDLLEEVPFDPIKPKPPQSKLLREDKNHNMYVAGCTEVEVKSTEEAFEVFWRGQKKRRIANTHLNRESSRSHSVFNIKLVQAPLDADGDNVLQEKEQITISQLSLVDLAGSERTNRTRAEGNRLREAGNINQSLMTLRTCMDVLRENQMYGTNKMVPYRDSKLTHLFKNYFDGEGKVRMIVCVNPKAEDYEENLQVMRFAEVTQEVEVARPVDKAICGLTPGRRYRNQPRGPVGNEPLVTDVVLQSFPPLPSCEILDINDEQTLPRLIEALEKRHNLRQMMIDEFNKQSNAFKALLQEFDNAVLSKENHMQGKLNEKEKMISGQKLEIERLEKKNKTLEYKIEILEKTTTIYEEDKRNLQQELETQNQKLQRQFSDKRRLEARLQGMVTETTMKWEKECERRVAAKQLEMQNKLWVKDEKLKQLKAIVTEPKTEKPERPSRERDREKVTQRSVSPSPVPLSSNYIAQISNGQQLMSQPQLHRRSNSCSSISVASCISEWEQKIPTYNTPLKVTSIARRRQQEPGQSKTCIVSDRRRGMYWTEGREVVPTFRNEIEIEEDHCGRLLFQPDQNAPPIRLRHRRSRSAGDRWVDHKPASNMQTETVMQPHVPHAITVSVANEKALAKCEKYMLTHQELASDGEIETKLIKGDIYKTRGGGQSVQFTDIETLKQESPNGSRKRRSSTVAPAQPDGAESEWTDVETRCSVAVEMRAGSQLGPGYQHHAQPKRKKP

HeLa = test: Cell cycle arrest in human HeLa cells assessed as accumulation at M phase at 36 uM after 20 hrs by DAPI staining relative to taxol; assay type: functional; settings: in the assay text read “at 32 uM” for “at 36 uM”
Procedure, shortened: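 HeLa cells were exposed to compound for 20 h and scored for M-phase arrest. Mitotic index was expressed as a percentage of the induction given by 0.1 μM taxol.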

[2] = biological target: T2, Chromosome-associated kinesin KIF4A (Homo sapiens) (UniProt O95239); test: Inhibition of KIF-4 ATPase activity at 20 uM
T2 sequence (whole entry): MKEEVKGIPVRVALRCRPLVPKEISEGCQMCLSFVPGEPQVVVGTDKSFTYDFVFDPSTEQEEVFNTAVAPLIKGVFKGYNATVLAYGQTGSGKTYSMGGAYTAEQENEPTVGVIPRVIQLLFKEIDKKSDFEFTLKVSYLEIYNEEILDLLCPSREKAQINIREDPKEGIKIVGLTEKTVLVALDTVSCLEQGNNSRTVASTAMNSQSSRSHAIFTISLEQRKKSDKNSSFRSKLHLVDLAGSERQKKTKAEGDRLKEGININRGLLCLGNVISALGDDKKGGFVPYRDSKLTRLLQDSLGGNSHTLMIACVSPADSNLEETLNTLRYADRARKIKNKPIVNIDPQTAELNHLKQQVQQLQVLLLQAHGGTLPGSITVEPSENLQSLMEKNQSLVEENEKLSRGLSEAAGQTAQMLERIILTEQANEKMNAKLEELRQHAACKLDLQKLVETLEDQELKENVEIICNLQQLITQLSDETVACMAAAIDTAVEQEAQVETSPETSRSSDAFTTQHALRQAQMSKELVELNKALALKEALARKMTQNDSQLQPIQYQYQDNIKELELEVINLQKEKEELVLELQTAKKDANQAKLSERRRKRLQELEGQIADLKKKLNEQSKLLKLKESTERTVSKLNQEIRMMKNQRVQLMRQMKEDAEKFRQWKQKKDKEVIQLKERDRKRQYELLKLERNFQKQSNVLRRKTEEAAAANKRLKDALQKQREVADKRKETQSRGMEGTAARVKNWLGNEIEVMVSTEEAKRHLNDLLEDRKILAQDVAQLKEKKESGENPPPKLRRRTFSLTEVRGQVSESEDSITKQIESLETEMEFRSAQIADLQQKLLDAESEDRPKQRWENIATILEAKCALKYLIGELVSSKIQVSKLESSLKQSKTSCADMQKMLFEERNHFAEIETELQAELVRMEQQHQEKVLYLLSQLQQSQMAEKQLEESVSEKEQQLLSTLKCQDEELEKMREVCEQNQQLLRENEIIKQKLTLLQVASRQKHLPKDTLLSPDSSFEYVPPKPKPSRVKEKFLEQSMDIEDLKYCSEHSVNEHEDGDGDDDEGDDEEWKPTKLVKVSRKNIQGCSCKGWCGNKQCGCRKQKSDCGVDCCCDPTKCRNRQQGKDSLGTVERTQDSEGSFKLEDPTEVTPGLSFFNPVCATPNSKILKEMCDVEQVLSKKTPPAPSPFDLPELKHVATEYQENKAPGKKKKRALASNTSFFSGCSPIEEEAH

Structure (SMILES)	inhibition [1]	Activity (HeLa)	inhibition [2]
FC(F)(F)c1ccc2[nH]c3ccccc3c2c1	inactive	57%	inactive
FC(F)(F)c1ccc2c(c1)[nH]c1ccccc12	inactive	–	inactive
CC(C)(C)c1ccc2c(c1)[nH]c1ccccc12	inactive	37%	inactive
